The results in this text go back to ChEMBL document CHEMBL2046415, “Double protein knockdown of cIAP1 and CRABP-II using a hybrid molecule consisting of ATRA and IAPs antagonist” (2012).

For experiment [1], the system named is HT-1080. Kind of experiment: Activation of proteasome in human HT1080 cells expressing FLAG-tagged cIAP1 assessed as induction of cIAP1 and CRABP-2 protein degradation after 6 hrs by Western blot analysis. Background: A western blot detects proteins with antibodies after separation by electrophoresis.
Experiment [2] concerns HT-1080. Nature of the experiment: Activation of proteasome in human HT1080 cells expressing FLAG-tagged cIAP1 assessed as induction of cIAP1 and CRABP-2 protein degradation at 10 uM after 6 hrs by Western blot analysis in presence of proteasome inhibitor MG132. Summed up: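 Compound exposure 6 h; proteasome inhibitor MG132 (10) added to the culture 30 min before compound; cIAP1 and CRABP-II levels then read by Western blot.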

In experiment [3] the test system is IMR-32. Kind of experiment: Activation of proteasome in human IMR32 cells assessed as induction of cIAP1 and CRABP-2 protein degradation at 3 to 30 uM after 24 hrs by Western blot analysis.
Experiment [4] relates to IMR-32. Kind of experiment: Induction of apoptosis in human IMR32 cells assessed as activation of caspase 3/7 after 24 hrs relative to control. It counts as functional. In a few lines:
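IMR-32 cells exposed to compounds for 24 h; caspase 3/7 activity expressed as fold increase over untreated control; values are means of triplicate determinations.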

The target in experiment [5] is T1, Retinoic acid receptor alpha (Homo sapiens) (UniProt P10276).
T1 sequence (whole entry): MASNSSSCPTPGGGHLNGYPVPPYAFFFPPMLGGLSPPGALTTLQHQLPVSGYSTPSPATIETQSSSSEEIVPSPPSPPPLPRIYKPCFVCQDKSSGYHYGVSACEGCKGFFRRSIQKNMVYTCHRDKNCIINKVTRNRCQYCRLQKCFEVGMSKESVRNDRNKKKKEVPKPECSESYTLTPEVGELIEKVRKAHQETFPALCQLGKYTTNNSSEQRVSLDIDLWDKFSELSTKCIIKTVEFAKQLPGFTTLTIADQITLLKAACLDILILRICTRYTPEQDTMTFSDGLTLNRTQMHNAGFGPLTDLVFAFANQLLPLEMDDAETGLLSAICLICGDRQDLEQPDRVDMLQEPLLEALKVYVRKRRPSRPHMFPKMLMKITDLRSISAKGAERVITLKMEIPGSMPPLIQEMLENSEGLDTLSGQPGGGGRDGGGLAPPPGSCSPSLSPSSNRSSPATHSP
Kind of experiment: Induction of RARalpha degradation.

Experiment [6] deals with HT-1080. Nature of the experiment: Activation of proteasome in human HT1080 cells expressing FLAG-tagged cIAP1 assessed as induction of cIAP1 protein degradation at 10 uM after 6 hrs by Western blot analysis.
The subject of experiment [7] is IMR-32. Nature of the experiment: Antiproliferative activity against human IMR32 cells assessed as reduction of cell number at 30 uM after 24 to 72 hrs. It counts as functional, cell-based.
For experiment [8], the system named is HT-1080. Kind of experiment: Induction of cIAP1 protein degradation in human HT1080 cells at 0.1 to 10 uM after 6 hrs by Western blot analysis. The class given is functional, cell-based.
Experiment [9] has as its system HT-1080. Kind of experiment: Activation of proteasome in human HT1080 cells expressing FLAG-tagged cIAP1 assessed as induction of CRABP-2 protein degradation at 10 uM after 6 hrs by Western blot analysis.
In experiment [10] the test system is HT-1080. Kind of experiment: Activation of proteasome in human HT1080 cells expressing FLAG-tagged cIAP1 assessed as induction of cIAP1 and CRABP-2 protein degradation at 0.1 to 10 uM after 6 hrs by Western blot analysis.

Active and inactive are the calls of the source. No cut-off for these calls is given here. Square brackets hold non-standard residues; d marks the D form. Peptide text beside a SMILES is read from it. Dip = N[C@H](C(=O)O)C(c1ccccc1)c1ccccc1; Chg = N[C@H](C(=O)O)C1CCCCC1; NMeA = CN[C@@H](C)C(=O)O

In the case of `CN[C@@H](C)C(=O)N[C@H](C(=O)N1CCC[C@H]1C(=O)N[C@H](C(=O)NCCOCCOCCNC(=O)CO/N=C1\CCC(C)(C)C(/C=C/C(C)=C/C=C/C(C)=C/C(=O)O)=C1C)C(c1ccccc1)c1ccccc1)C1CCCCC1`, the Activity result with HT-1080 [1] was “Dose-dependent effect”. The result (in the experiment on HT-1080 [2]; in [5]) was inactive. The result in the experiment with IMR-32 [3], with HT-1080 [6] and in the experiment with IMR-32 [7] was Active. Besides, in the experiment with IMR-32 [4], the “fold change (FC)” value worked out at 4.44.

As for `COC(=O)[C@H](CC(C)C)NC(=O)[C@@H](O)[C@H](N)Cc1ccccc1`, the result with HT-1080 [8] was Active.

As to `CN[C@@H](C)C(=O)N[C@H](C(=O)N1CCC[C@H]1C(=O)N[C@H](C(=O)OC)C(c1ccccc1)c1ccccc1)C1CCCCC1` (H-[NMeA][Chg]P[Dip]-OMe), the result with HT-1080 [9] was inactive. The result in the experiment on HT-1080 [6] and in the experiment on HT-1080 [8] was Active.

Turning to `CC1=C(/C=C/C(C)=C/C=C/C(C)=C/C(=O)O)C(C)(C)CC/C1=N\OCC(=O)NCCOCCOCCOC(=O)[C@H](CC(C)C)NC(=O)[C@@H](O)[C@H](N)Cc1ccccc1`, the outcome with HT-1080 [10], with IMR-32 [3] and in the experiment with IMR-32 [7] was Active. The “fold change (FC)” value in the experiment on IMR-32 [4] turned out to be 3.61.

As for `CC1=C(/C=C/C(C)=C/C=C/C(C)=C/C(=O)O)C(C)(C)CCC1`, the result in the experiment with HT-1080 [9] and in the experiment on HT-1080 [6] was inactive.

Consider `CC1=C(/C=C/C(C)=C/C=C/C(C)=C/C(=O)O)C(C)(C)CC/C1=N\OCC(=O)NCCOCCOCCNC(=O)[C@H](CC(C)C)NC(=O)[C@@H](O)[C@H](N)Cc1ccccc1`, for which the outcome in the experiment on IMR-32 [3] was Active. Further, the “fold change (FC)” value in the experiment on IMR-32 [4] is recorded as 1.84.
